Experimental findings from paper PMC6049601 (International Journal of Nanomedicine, 2018) are described below.

The nature of data set [1]: Oral bioavailability / pharmacokinetic study in rats. As to conditions: Sprague-Dawley, rat, plasma, iv, 8 mg/kg. Format: in vivo, Sprague-Dawley (SD) rats. The gist of the method: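 Sprague-Dawley rats (220 ± 20 g, n = 5) were fasted overnight with water allowed, then given test compound solution i.v. at 8 mg/kg. Tail-vein blood was drawn into heparinised tubes at 0.133–12 h. Plasma was extracted with acetonitrile, dried at 30°C, reconstituted in 50% acetonitrile and run on UPLC-QTOF/MS (0.1% formic acid water/acetonitrile gradient). Parameters came from noncompartmental analysis.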

The nature of data set [2]: In vitro release study by dialysis bag method. Type of data set: physicochemical. The note with it: solution formulation, water with 1% Tween 80, 37°C. The gist of the method:
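Test compound was dissolved in water/ethanol/PEG400 (20/40/40, v/v/v). Samples equivalent to 10 mg were sealed in dialysis bags (MWCO ~14,000) and dialysed against 100 mL purified water containing 1% Tween 80 at 37°C. Medium aliquots were taken at set times and replaced with fresh medium, diluted with methanol and assayed by HPLC. Cumulative release percentage was plotted against time.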

Another data set deals with Caco-2 cells. Nature of the data set: Cellular uptake in Caco-2 cells. Format: cell-based. The note with it: Caco-2, 20 μg/mL, 1, 2 and 4 h.
Data set [3] concerns TNF-α in LPS-induced RAW 264.7 cells. Nature of the data set: In vitro anti-inflammatory effect: TNF-α. Type of data set: cell-based, Mouse. The note with it: 25 μg/mL, LPS 1 μg/mL, 24 h. In a few lines: (§1)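 RAW 264.7 mouse macrophages grown in RPMI-1640 with 10% FBS at 37°C, 5% CO2, seeded at 2 × 10^5 cells/well. Cells were exposed to LPS (1 μg/mL) with or without test formulation for 24 h; medium-only and LPS-only wells served as control and model. Supernatants were cleared at 10,000 rpm, 4°C. TNF-α, IL-6 and NO were measured by ELISA kits; mean ± SD, n = 3.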

The subject of data set [4] is IL-6 in LPS-induced RAW 264.7 cells. Nature of the data set: In vitro anti-inflammatory effect: IL-6. As to conditions: 25 μg/mL, LPS 1 μg/mL, 24 h. Format: cell-based, Mouse. The gist of the method:
as §1

Data set [5] relates to NO in LPS-induced RAW 264.7 cells. Nature of the data set: In vitro anti-inflammatory effect: NO. Format: cell-based, Mouse. As to conditions: 25 μg/mL, LPS 1 μg/mL, 24 h. In a few lines:
as §1

With `Oc1ccc(/C=C/c2cc(O)cc(O)c2)cc1` [Free RES, Resveratrol], in data set [1], the AUC(0-t) amounted to 0.902 ± 0.0337 µg·h/mL, the concentration peaked (Cmax) at 0.974 ± 0.302 µg/mL, the MRT inf came out at 5.27 ± 0.931 h and the Tmax was determined as 7.98 ± 3.24 min. Moreover, the In vitro release entry in data set [2] is “released completely in a very short time”. In addition, the “Cellular uptake (intracellular RES concentration)” value with Caco-2 cells is “rapid cellular uptake relative to RES-NPs”. In addition, the “Effect on TNF-α compared to the LPS model” value in data set [3] is “substantially suppressed”. The “Effect on IL-6 compared to the LPS model” value in data set [4] was “substantially suppressed”. In addition, the “Effect on NO compared to the LPS model” value in data set [5] was “substantially suppressed”.
